From ChEMBL document CHEMBL2321719, “Discovery of novel α₁-adrenoceptor ligands based on the antipsychotic sertindole suitable for labeling as PET ligands” (Bioorg Med Chem, 2013)

How the values were obtained:
[1] = Selectivity ratio of Ki for human dopamine D2 receptor to Ki for bovine alpha1A adrenoceptor
How it was run: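 D2: human receptor in CHO membranes, 0.1 nM [3H]spiperone, 50 mM Tris pH 7.4, nonspecific binding with haloperidol, 30 min at 37 °C. Both used GF/B filtration, ≥2 ten-point curves and Cheng–Prusoff.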

[2] = biological target: T1, Alpha-1A adrenergic receptor (Bos taurus, UniProt P18130); experiment: Displacement of [3H]prazosine from bovine alpha1A adrenoceptor expressed in BHK cells after 20 mins by scintillation counting analysis; format: cell-based
T1 sequence (P18130 whole entry): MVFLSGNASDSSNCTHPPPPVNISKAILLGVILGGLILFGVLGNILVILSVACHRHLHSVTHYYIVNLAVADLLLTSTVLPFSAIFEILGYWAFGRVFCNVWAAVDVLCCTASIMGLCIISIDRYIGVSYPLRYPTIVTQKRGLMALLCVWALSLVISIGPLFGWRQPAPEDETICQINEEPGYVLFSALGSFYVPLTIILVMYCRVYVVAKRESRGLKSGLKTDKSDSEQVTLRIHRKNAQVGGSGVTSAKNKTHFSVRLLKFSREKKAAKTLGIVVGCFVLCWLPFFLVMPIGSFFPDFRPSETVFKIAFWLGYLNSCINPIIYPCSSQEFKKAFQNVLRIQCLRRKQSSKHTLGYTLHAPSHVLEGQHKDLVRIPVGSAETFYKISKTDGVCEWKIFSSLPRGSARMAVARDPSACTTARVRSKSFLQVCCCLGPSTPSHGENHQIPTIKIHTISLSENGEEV

D(2) dopamine receptor = D(2) dopamine receptor (Homo sapiens, UniProt P14416); experiment: Displacement of [3H]spiperone from human dopamine D2 receptor expressed in CHO cells after 30 mins by scintillation counting analysis; format: cell-based
Sequence of D(2) dopamine receptor (P14416 whole entry): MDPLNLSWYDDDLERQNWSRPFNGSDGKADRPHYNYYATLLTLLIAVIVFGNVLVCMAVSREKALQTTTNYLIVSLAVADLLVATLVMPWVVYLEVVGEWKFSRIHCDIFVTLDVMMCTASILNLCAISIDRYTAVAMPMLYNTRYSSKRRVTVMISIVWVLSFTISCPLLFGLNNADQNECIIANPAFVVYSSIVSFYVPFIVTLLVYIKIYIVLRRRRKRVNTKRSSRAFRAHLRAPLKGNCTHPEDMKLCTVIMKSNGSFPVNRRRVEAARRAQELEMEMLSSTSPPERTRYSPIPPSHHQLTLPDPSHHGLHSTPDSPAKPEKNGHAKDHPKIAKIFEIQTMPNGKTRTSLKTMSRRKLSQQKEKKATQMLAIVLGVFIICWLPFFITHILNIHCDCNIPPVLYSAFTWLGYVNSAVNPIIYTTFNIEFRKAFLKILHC

[3] = Unbound fraction in rat plasma at 1000 ng/g after 5 hrs by equilibrium dialysis method; format: ADME, cell-free
How it was run: (§1)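 Free fraction was measured by 96-well equilibrium dialysis through 3 kDa membranes. Plasma was diluted 1:1 with PBS; rat brain was sonicated on ice to 1:2 brain:PBS. Matrices were spiked at 1000 ng/g (n = 6) and dialysed against PBS for 5 h at 37 °C. Samples were read by LC–MS/MS, and fu was calculated per Kalvass–Maurer with correction for brain dilution.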

[4] = Ratio of drug level in brain to plasma in rat at 1 hr; format: ADME, cell-free; details: brain and plasma, read-out: BPR
[5] = Apparent permeability across apical to basolateral side in human Caco2 cells at 1 to 20 uM by LC-MS/MS analysis; format: ADME, cell-based; details: Caco-2
How it was run: (§2)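 Caco-2 monolayers were grown on permeable filters for 21–28 days. A 2 mM DMSO stock was diluted in Hanks-Hepes buffer, pH 7.4, and added to the apical (A–B) or basolateral (B–A) side. The receiver side was sampled over 240 min and topped up with fresh buffer, then analysed by LC–MS/MS. […] Efflux ratio = Papp(B–A)/Papp(A–B).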

[6] = Unbound fraction in rat brain at 1000 ng/g after 5 hrs by equilibrium dialysis method; format: ADME, tissue-based; how it was run: as §1
[7] = Ratio of drug level in brain to plasma at steady state in rat at 1000 ng/g after 5 hrs; format: ADME, cell-free; details: brain and plasma, read-out: BPR
How it was run: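 Steady-state rat brain/plasma ratio was estimated from equilibrium-dialysis free fractions (spike 1000 ng/g, 5 h, 37 °C, LC–MS/MS) as fu,plasma/fu,brain. This assumes passive distribution, with equal unbound concentrations in brain and plasma.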

[8] = Efflux ratio of apparent permeability from basolateral to apical side over apical to basolateral side in human Caco2 cells at 1 to 20 uM; format: ADME, cell-based; details: Caco-2; how it was run: as §2
[9] = Unbound fraction in cynomolgus monkey plasma at 1000 ng/g after 5 hrs by equilibrium dialysis method; format: ADME, cell-free, Macaca fascicularis; how it was run: as §1
[10] = biological target: 5-hydroxytryptamine receptor 1B (Homo sapiens, UniProt P28222); experiment: Displacement of [3H]CT from human 5-HT1B receptor expressed in human HeLa cells after 60 mins by scintillation counting analysis; format: cell-based
Sequence of 5-hydroxytryptamine receptor 1B (P28222 whole entry): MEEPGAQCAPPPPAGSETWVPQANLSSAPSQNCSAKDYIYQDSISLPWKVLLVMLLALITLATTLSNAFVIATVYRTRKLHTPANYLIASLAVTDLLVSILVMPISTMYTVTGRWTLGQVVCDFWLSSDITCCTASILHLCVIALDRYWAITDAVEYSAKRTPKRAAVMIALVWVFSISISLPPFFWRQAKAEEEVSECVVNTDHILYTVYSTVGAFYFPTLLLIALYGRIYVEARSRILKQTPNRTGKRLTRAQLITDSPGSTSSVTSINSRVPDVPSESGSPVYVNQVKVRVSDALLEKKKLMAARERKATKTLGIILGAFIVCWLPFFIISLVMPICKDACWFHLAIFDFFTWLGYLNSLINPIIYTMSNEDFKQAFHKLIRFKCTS
How it was run: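 Membranes from HeLa cells expressing human 5-HT1B were prepared in ice-cold 50 mM Tris, pH 7.4. The assay ran in 50 mM Tris, pH 7.7, with 0.8 mg/mL WGA SPA beads and 1.5 nM [3H]CT, for 60 min at room temperature, read by scintillation counting. Nonspecific binding was taken with 5-HT creatinine sulphate. Ki came from ≥2 ten-point curves spanning 4 decades, via Cheng–Prusoff.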

[11] = Unbound fraction in rhesus monkey plasma at 1000 ng/g after 5 hrs by equilibrium dialysis method; format: ADME, cell-free, Macaca mulatta; how it was run: as §1
[12] = Unbound fraction in human plasma at 1000 ng/g after 5 hrs by equilibrium dialysis method; format: ADME, cell-free; how it was run: as §1
[13] = biological target: 5-hydroxytryptamine receptor 6 (Homo sapiens, UniProt P50406); experiment: Displacement of [3H]LSD from human 5-HT6 receptor expressed in human HeLa cells after 60 mins by scintillation counting analysis; format: cell-based
Sequence of 5-hydroxytryptamine receptor 6 (P50406 whole entry): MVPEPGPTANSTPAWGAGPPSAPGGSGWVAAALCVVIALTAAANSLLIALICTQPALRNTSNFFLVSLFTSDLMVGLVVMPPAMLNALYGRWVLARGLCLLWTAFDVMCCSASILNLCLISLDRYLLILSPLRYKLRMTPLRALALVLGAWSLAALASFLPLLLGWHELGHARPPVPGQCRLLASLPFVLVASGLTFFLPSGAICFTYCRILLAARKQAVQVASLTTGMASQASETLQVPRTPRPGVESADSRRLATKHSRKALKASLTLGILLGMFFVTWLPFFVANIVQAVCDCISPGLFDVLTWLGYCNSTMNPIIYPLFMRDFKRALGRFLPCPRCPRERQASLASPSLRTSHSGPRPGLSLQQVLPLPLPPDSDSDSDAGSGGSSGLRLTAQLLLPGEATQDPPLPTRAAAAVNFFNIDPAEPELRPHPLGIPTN
How it was run: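 HeLa cells expressing human 5-HT6 were homogenised in 50 mM Tris, pH 7.4. Binding used 50 mM Tris, pH 7.7, and 1 nM [3H]LSD, with nonspecific binding taken with an indolylpiperidine 5-HT6 ligand. Incubation was 60 min at 22 °C, followed by GF/B filtration and scintillation counting. Ki came from ≥2 ten-point curves, via Cheng–Prusoff.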

[14] = Apparent permeability across apical to basolateral side in human Caco2 cells at 20 uM by LC-MS/MS analysis; format: ADME, cell-based; details: Caco-2; how it was run: as §2
[15] = biological target: T2, Alpha-1D adrenergic receptor (Rattus norvegicus, UniProt P23944); experiment: Displacement of [3H]prazosine from rat alpha1D adrenoceptor expressed in CHO cells after 20 mins by scintillation counting analysis; format: cell-based
T2 sequence (P23944 whole entry): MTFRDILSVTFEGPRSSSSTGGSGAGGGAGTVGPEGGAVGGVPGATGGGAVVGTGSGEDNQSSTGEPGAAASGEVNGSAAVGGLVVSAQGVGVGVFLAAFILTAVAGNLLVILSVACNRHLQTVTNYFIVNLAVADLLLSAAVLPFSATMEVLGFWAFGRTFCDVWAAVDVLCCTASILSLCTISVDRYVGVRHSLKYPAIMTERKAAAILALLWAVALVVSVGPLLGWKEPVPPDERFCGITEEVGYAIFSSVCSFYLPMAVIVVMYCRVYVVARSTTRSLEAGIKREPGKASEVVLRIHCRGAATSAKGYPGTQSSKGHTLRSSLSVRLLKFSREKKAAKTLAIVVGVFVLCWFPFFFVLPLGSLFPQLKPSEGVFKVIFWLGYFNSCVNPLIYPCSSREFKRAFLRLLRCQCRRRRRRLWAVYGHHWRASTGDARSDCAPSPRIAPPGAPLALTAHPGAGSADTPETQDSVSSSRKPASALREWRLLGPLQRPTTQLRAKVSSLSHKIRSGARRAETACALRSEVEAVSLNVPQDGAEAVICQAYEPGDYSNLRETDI

[16] = biological target: 5-hydroxytryptamine receptor 2A (Homo sapiens, UniProt P28223); experiment: Binding affinity to 5-HT2A receptor (unknown origin) by radioligand displacement assay
Sequence of 5-hydroxytryptamine receptor 2A (P28223 whole entry): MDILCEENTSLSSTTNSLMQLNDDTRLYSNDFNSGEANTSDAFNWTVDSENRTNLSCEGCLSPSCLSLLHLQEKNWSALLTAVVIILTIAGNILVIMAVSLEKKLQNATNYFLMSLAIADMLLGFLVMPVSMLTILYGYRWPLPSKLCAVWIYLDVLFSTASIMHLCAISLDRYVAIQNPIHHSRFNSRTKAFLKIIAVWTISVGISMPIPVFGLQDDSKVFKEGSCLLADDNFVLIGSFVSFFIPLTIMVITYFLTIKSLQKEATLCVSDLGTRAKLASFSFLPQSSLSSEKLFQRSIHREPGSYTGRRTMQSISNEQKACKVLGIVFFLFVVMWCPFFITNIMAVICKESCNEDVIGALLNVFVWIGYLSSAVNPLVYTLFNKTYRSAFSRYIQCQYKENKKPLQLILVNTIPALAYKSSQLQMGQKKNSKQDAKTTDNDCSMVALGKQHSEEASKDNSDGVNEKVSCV
How it was run: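 This external human 5-HT2A binding assay (Cerep) tested compounds at two concentrations, one of them 100 nM. Ki was derived from a single run, so the error is unknown.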

[17] = Efflux ratio of apparent permeability from basolateral to apical side over apical to basolateral side in human Caco2 cells at 20 uM; format: ADME, cell-based; details: Caco-2
How it was run: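 Caco-2 monolayers grown 21–28 days on permeable filters; 2 mM DMSO stock diluted in Hanks-Hepes buffer, pH 7.4, and added to the apical (A–B) or basolateral (B–A) chamber. The opposite chamber was sampled over 240 min, with buffer replaced, and analysed by LC–MS/MS. Papp = dQ/dt × 1/(A × C0), with area 1.1 cm²; ratio = Papp(B–A)/Papp(A–B); N = 2.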

[18] = biological target: T3, Alpha-1B adrenergic receptor (Mesocricetus auratus, UniProt P18841); experiment: Displacement of [3H]prazosine from hamster alpha1B adrenoceptor expressed in Rat1 cells after 20 mins by scintillation counting analysis; format: cell-based
T3 sequence (P18841 whole entry): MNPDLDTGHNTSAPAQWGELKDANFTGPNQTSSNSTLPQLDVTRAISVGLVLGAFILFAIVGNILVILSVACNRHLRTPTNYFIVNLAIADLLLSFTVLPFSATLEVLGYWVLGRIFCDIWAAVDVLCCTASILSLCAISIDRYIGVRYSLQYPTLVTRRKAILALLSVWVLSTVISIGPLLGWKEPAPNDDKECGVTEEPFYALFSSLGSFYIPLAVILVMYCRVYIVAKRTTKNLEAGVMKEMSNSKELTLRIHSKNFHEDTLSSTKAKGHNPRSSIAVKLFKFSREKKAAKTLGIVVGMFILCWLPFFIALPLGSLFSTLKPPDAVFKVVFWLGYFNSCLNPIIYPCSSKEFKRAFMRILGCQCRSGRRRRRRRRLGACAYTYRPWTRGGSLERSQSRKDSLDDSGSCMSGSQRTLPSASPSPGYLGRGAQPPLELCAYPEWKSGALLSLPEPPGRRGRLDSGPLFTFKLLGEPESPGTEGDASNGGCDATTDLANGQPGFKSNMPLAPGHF

SMILES	Ratio Ki [1]	Ki [2] [nM]	Ki (D(2) dopamine receptor) [nM]	fraction unbound at 5 h, 1000 ng/g [3]	fraction unbound at 5 h, 1000 ng/g [6]	Kp at 5 h, 1000 ng/g [7]	further results
CN1CCC(c2cn(-c3ccc(F)cc3)c3ccc(-c4ccncc4)cc23)CC1	3	10	27	–	–	–	–
CN1CCC(c2cn(-c3ccncc3)c3ccc(-c4cnn(C)c4)cc23)CC1	168	38	6400	–	–	–	–
CN1CCC(c2cn(-c3ccc(F)cc3)c3ccc(-c4cnn(C)c4)cc23)CC1	56	2.7	150	–	–	–	–
Cn1nnc(-c2ccc3c(c2)c(C2CCN(CCN4CCNC4=O)CC2)cn3-c2ccc(F)cc2)n1	–	–	–	0.022	0.0035	6.3	Kp at 1 h [4]: 0.26; Papp A→B at up to 20 µM [5]: 12 ×10⁻⁶ cm/s
COc1ccccc1N1CCN(CCN(C(=O)C2CCCCC2)c2ccccn2)CC1 [WAY-100,635]	–	–	–	0.1	0.084	1.2	Kp at 1 h [4]: 1.7; efflux ratio at up to 20 µM [8]: 0.9; Papp A→B at up to 20 µM [5]: 38 ×10⁻⁶ cm/s
CN1CCC(c2cn(-c3ccncc3)c3ccc(-c4ccncc4)cc23)CC1	11	24	260	–	–	–	–
Cn1cc(-c2ccc3c(c2)c(C2CCN(CCN4CCNC4=O)CC2)cn3-c2ccc(F)cc2)nn1	–	–	–	0.072	0.0081	8.9	Kp at 1 h [4]: > 0.05; Papp A→B at up to 20 µM [5]: 5 ×10⁻⁶ cm/s
CN1CCC(c2cn(-c3ccncc3)c3ccc(-c4cccnc4)cc23)CC1	50	22	1100	–	–	–	–
CN1CCC(c2cn(-c3ccncc3)c3ccc(-c4cncnc4)cc23)CC1	44	19	830	–	–	–	–
CN1CCC(c2cn(-c3ccc(F)cc3)c3ccc(-c4cccnc4)cc23)CC1	33	2.3	76	–	–	–	–
CN1CCC(c2cn(-c3ccc(F)cc3)c3ccc(-c4ccn(C)n4)cc23)CC1	296	0.54	160	–	–	–	–
CN1CCC(c2cn(-c3ccc(F)cc3)c3ccc(-c4cncnc4)cc23)CC1	–	–	–	0.088	0.0025	35	fraction unbound at 5 h, 1000 ng/g [9]: 0.1; Ki [10]: 13 nM; fraction unbound at 5 h, 1000 ng/g [11]: 0.13; fraction unbound at 5 h, 1000 ng/g [12]: 0.096; Ki [13]: 16 nM; Papp A→B at 20 µM [14]: 13 ×10⁻⁶ cm/s
CCN1CCC[C@H]1CNC(=O)c1c(O)c(Cl)cc(Cl)c1OC [RACLOPRIDE]	–	–	–	0.27	0.08	3.4	Kp at 1 h [4]: 6.4; efflux ratio at up to 20 µM [8]: 0.5; Papp A→B at up to 20 µM [5]: 66 ×10⁻⁶ cm/s
CN1CCC(c2cn(-c3ccc(F)cc3)c3ccc(-c4ccnn4C)cc23)CC1	47	0.32	15	–	–	–	–
CN1CCC(c2cn(-c3ccc(F)cc3)c3ccc(-c4nnn(C)n4)cc23)CC1	246	0.28	69	–	–	–	–
CN1CCC(c2cn(-c3ccc(F)cc3)c3ccc(-c4ncn(C)n4)cc23)CC1	1380	0.16	220	0.074	0.002	37	fraction unbound at 5 h, 1000 ng/g [9]: 0.16; fraction unbound at 5 h, 1000 ng/g [11]: 0.18; fraction unbound at 5 h, 1000 ng/g [12]: 0.17; Ki [15]: 15 nM; Ki [16]: 89 nM; Papp A→B at 20 µM [14]: 18 ×10⁻⁶ cm/s; efflux ratio at 20 µM [17]: 0.7; Ki [18]: 6.4 nM
CN1CCC(c2cn(-c3ccncc3)c3ccc(-c4ccnn4C)cc23)CC1	46	19	880	–	–	–	–
